Data taken from article PMC8500941 (Molecular cell, 2021).
“Also recorded” adds a separate entry of the source.

Experiments:
[1] = test system: yeast Ssa1 and E. coli DnaK; conditions: heat shock; ref Liu & Hendrickson, 2007; cited from earlier work
[2] = test system: dnaK deletion strain BB205 E. coli cells; test: Cell viability tests; format: cell-based, Escherichia coli; conditions: growth on LB agar at elevated temperature (37°C to 40°C), 20 μM IPTG
Procedure, shortened: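 DnaK-dependence test: pBB46 plasmids (ampR) carrying mutant dnaK transformed into BB205 (camR kanR). Fresh overnight culture from each fresh transformation, serially diluted, spotted on LB with 50 μg/ml ampicillin, 25 μg/ml kanamycin, 25 μg/ml chloramphenicol, 20 μM IPTG. Grown overnight at 37°C to 40°C, with control plates at 30°C. Viability scored from growth.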

[3] = test system: DnaK; conditions: from biochemical assays of this paper
[4] = test system: W102 of DnaK; test: Tryptophan fluorescence assay; format: biochemical, Escherichia coli; conditions: for W102 fluorescence of D148 mutants (in words): ATP and ADP, compared with wild-type levels; for wavelength of maximal W102 fluorescence: 1 μM DnaK, buffer A pH 7.5, ~25°C, excitation 290 nm
Procedure, shortened: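 Protein: full-length DnaK with C-terminal His6, expressed in BB205 and purified by HisTrap then HiTrap Q. Protein (1 μM final) preincubated 2 min with 2 mM ATP or ADP in buffer A (25 mM Hepes-KOH pH 7.5, 100 mM KCl, 10 mM Mg(OAc)2). Emission 300–400 nm recorded at ~25°C. Spectra normalised to ADP peak = 1.0. ATP-versus-ADP peak-wavelength shift compared.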

[5] = test system: DnaK; conditions: for rate of ATP hydrolysis, basal: buffer A pH 7.5, single-turnover; for ATP hydrolysis (in words): intrinsic / low peptide concentration, compared with WT; for kcat (ATP hydrolysis): single-turnover, constitutively stimulated state (k′ = kcat)
[6] = test system: DnaK; conditions: from d with KD^0S 1.73 μM; 20°C

V389D
phenotype of mutants (in words) [1]: profoundly defective

D148I
chaperone activity / cell viability (in words) [2]: destroy chaperone activity | allosteric state phenotype (in words) [3]: exclusive stabilization of the restraining R-state alternative | W102 fluorescence of D148 mutants (in words) [4]: quenched and blue-shifted to beyond wild-type levels

WT DnaK: full-length wild-type E. coli Hsp70 DnaK
rate of ATP hydrolysis, basal ([5]; basal, 20°C): 0.012 min⁻¹ | wavelength of maximal W102 fluorescence ([4]; 2 mM ADP): 342 nm | wavelength of maximal W102 fluorescence ([4]; 2 mM ATP): 335 nm | W102 fluorescence change (in words) ([4]; ATP as compared with ADP): quenched and blue shifted

I160D
ATP hydrolysis (in words) [5]: constitutively high ATPase activities | phenotype of mutants (in words) [1]: profoundly defective

N170D
rate of ATP hydrolysis, basal ([5]; basal, 20°C): 0.37 min⁻¹ | enhancement of basal ATP hydrolysis over WT ([5]; basal, 20°C, versus WT): 31 fold | phenotype of mutants (in words) [1]: profoundly defective

WT∷NR: DnaK (residues 1–609) fused through a flexible linker to the NRLLLTG heptapeptide
kcat (ATP hydrolysis) ([5]; 20°C): 0.00455 ± 0.00013 s⁻¹ | KeqS = [R] / [S] [6]: 0

D148V
W102 fluorescence of D148 mutants (in words) [4]: quenched and blue-shifted to beyond wild-type levels

I483D
chaperone activity / cell viability (in words) [2]: negligible chaperone activity; also recorded: destroy chaperone activity | kcat (ATP hydrolysis) ([5]; 20°C): 0.00452 ± 0.000183 s⁻¹ | ATP hydrolysis (in words) [5]: constitutively high ATPase activities | KeqS = [R] / [S] [6]: 0 | phenotype of mutants (in words) [1]: profoundly defective
